The target of data set [1] is T1, Amine oxidase [flavin-containing] B (Homo sapiens, UniProt P27338).
T1 sequence (P27338 whole entry): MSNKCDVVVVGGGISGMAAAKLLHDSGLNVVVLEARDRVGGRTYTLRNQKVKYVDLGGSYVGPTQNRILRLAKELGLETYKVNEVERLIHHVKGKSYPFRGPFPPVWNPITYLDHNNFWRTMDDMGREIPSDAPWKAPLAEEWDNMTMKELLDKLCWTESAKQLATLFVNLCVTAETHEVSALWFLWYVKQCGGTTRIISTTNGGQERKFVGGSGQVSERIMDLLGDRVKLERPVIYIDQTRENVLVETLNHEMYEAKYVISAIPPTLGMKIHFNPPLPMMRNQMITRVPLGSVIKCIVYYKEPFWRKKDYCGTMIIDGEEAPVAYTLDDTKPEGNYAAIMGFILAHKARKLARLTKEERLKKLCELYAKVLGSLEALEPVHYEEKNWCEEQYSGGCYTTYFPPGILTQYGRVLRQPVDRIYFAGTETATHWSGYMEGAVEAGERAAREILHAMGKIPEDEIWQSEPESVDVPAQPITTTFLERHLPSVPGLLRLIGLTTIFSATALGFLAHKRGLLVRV
Kind of data set: Mixed-type inhibition of recombinant human MAO-B expressed in Pichia pastoris using benzylamine as substrate by fluorimetric horseradish peroxidase-Amplex Red-coupled assay. The essentials:
(§1)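 Purified Pichia-expressed human MAO-B, benzylamine substrate, H2O2 detected by HRP-Amplex Red coupling. Initial rates were measured at varying substrate and inhibitor levels. Inhibition mode came from global fits to competitive, mixed, non-competitive and uncompetitive Michaelis-Menten forms, chosen by r², plus double-reciprocal plots ([…] vs 1/[S]).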

The target in data set [2] is T1, Amine oxidase [flavin-containing] B. Kind of data set: Tight-binding competitive inhibition of recombinant human MAO-B expressed in Pichia pastoris using benzylamine as substrate by fluorimetric horseradish peroxidase-Amplex Red-coupled assay.
For data set [3] the target is unchanged. Kind of data set: Non-competitive inhibition of recombinant human MAO-B expressed in Pichia pastoris using benzylamine as substrate by fluorimetric horseradish peroxidase-Amplex Red-coupled assay. The essentials: as §1
In data set [4] the target is T2, Amine oxidase [flavin-containing] A (Homo sapiens, UniProt P21397).
T2 sequence (P21397 whole entry): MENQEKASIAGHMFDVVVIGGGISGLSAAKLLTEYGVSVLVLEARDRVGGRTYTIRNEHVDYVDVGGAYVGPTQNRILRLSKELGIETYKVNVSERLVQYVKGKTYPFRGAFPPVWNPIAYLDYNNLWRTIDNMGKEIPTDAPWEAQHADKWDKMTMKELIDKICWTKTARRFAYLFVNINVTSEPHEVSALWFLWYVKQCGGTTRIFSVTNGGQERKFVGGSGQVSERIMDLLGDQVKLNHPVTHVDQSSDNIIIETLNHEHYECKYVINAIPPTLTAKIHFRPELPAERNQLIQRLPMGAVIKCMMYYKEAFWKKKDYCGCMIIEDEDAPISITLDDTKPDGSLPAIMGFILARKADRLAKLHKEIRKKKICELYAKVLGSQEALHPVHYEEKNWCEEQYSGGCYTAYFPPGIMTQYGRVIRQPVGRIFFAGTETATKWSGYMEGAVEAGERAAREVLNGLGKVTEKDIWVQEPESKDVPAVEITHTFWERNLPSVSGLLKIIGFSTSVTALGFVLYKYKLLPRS
Kind of data set: Inhibition of recombinant human MAO-A expressed in Pichia pastoris up to 100 uM using kynuramine as substrate by fluorimetric horseradish peroxidase-Amplex Red-coupled assay.

The Ki is a measure of affinity in units of concentration, obtained from inhibition or displacement.

On to `O=C(Nc1cccc(F)c1)c1coc2ccccc2c1=O`, for which the “inhibition (INH)” value is given as “Active” in data set [1], “Active” in data set [3] and “Not Active” in data set [4]. For the same compound, the Ki in data set [2] stood at 31 nM.

In the case of `O=c1c(CNc2cccc(Cl)c2)coc2ccccc12`, in data set [2], the Ki is 2930 nM. The “inhibition (INH)” value in data set [4] is listed as “Not Active”.

The values above are taken from ChEMBL document CHEMBL4177757, “Tight-Binding Inhibition of Human Monoamine Oxidase B by Chromone Analogs: A Kinetic, Crystallographic, and Biological Analysis” (J Med Chem, 2018).
